CC50 and Activity data for 11 molecules are collected here from ChEMBL document CHEMBL1152122, “New lithocholic and chenodeoxycholic piperazinylcarboxamides with antiproliferative and pro-apoptotic effects on human cancer cell lines” (2008).

The test system of assay [1] is HCT-116. The assay can be described thus: Cytotoxicity against human HCT116 cells after 24 hrs by neutral red uptake assay. Type of assay: functional. The note with it: HCT-116, 24 h, read-out: LD50 (the source's name). The essentials: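 Compounds added after 24 h for a 24 h dose-response, with DMSO vehicle controls. Neutral red 50 µg/mL final for 3 h, then fixation, acid-ethanol extraction and OD at 570 nm. LD50 taken from curves; mean ± standard error of ≥3 experiments.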

For assay [2], the system named is KMS-11. The assay can be described thus: Cytotoxicity against human KMS11 cells at 50 uM after 24 hrs by neutral red uptake assay. In kind it is functional, cell-based. The essentials:
(§1)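 After 24 h, a single 50 µM dose was given for 24 or 48 h, with DMSO controls. Neutral red uptake for 3 h at 50 µg/mL final, with read-out at OD 570 nm. Viability expressed as % of untreated cells, four wells per line.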

Assay [3] concerns GBM. The assay can be described thus: Cytotoxicity against human GBM cells at 50 uM after 24 hrs by neutral red uptake assay. In kind it is functional, cell-based. The essentials:
as §1

The test system of assay [4] is HCT-116. The assay can be described thus: Cytotoxicity against human HCT116 cells at 50 uM after 24 hrs by neutral red uptake assay. Type of assay: functional, cell-based. The essentials:
as §1

Assay [5] relates to HCT-116. In words: Cytotoxicity against human HCT116 cells at 50 uM after 48 hrs by neutral red uptake assay. Type of assay: functional, cell-based. The essentials:
as §1

In assay [6] the test system is KMS-11. In words: Cytotoxicity against human KMS11 cells at 50 uM after 48 hrs by neutral red uptake assay. Type of assay: functional, cell-based. The essentials:
as §1

In assay [7] the test system is GBM. In words: Cytotoxicity against human GBM cells at 50 uM after 48 hrs by neutral red uptake assay. Type of assay: functional, cell-based. The essentials: as §1
The subject of assay [8] is KMS-11. The assay can be described thus: Induction of apoptosis in human KMS11 cells assessed as fragmentation of nuclei at 10 uM after 24 hrs […]. Type of assay: functional. For orientation: Immunoblotting shows a protein as a band on a membrane.
Assay [9] concerns KMS-11. The assay can be described thus: Induction of apoptosis in human KMS11 cells assessed as fragmentation of nuclei at 20 uM after 24 hrs […]. In kind it is functional.
The test system of assay [10] is KMS-11. In words: Induction of apoptosis in human KMS11 cells assessed as Cleavage of Mcl-1 after 24 hrs by Western blotting. Type of assay: functional, cell-based. The essentials:
(§2)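 KMS-11 cells treated 24 h. 5×10^6 cells lysed 40 min on ice (10 mM Tris pH 7.6, 150 mM NaCl, 5 mM EDTA, 1% Triton X-100, PMSF, aprotinin), cleared at 10,000 g. Equal BCA-quantified protein run on reducing SDS-PAGE and transferred to PVDF. Primary antibodies (PARP-1, Mcl-1, IκBα, phospho-IκBα) overnight at 4 °C, then HRP secondary 30 min, chemiluminescent detection.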

For assay [11], the system named is HCT-116. The assay can be described thus: Cytotoxicity against human HCT116 cells assessed as morphological changes at 12 uM after 24 hrs by neutral red uptake assay. Type of assay: functional, cell-based. The essentials:
(§3)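 Cells in RPMI 1640 with 10% FCS (GBM primary culture, HCT-116) or 5% FCS (KMS-11), 2 mM glutamine, antibiotics, used at 70–80% confluency. Morphology examined alongside neutral red uptake viability.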

Assay [12] deals with KMS-11. In words: Induction of apoptosis in human KMS11 cells assessed as Cleavage of PARP-1 after 24 hrs by Western blotting. In kind it is functional, cell-based. The essentials:
as §2

In assay [13] the test system is KMS-11. The assay can be described thus: Induction of apoptosis in human KMS11 cells assessed as DNA fragmentation at 5 uM after 24 hrs by Hoechst staining. Type of assay: functional, cell-based. The essentials:
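KMS-11 cells on glass coverslips fixed in 2% formaldehyde 10 min and stained with Hoechst 33342 (1 µg/mL in PBS, 5 min). Nuclei viewed by epifluorescence microscopy under 350 nm excitation.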

In assay [14] the test system is KMS-11. In words: Cytotoxicity against human KMS11 cells assessed as morphological changes at 12 uM after 24 hrs by neutral red uptake assay. In kind it is functional, cell-based. The essentials: as §3
Assay [15] concerns KMS-11. In words: Induction of apoptosis in human KMS11 cells at 40 uM after 24 hrs by PC5-labeled Apo2.7 antibody based flow cytometry. Type of assay: functional. The essentials:
(§4)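 KMS-11 cells treated 24 h at the stated concentrations, then stained with the phycoerythrin-labeled APO2.7 antibody kit, which detects mitochondrial 7A6 antigen. Analysed by flow cytometry and reported as % APO2.7-positive cells.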
(In general: A flow cytometer gives signals particle by particle.)

The test system of assay [16] is KMS-11. In words: Induction of apoptosis in human KMS11 cells assessed as hyperphosphorylation of IkappaB after 24 hrs by Western blotting. In kind it is functional, cell-based. The essentials: as §2
In assay [17] the test system is KMS-11. In words: Induction of apoptosis in human KMS11 cells after 24 hrs by PC5-labeled Apo2.7 antibody based flow cytometry. In kind it is functional, cell-based. The essentials: as §4
Assay [18] has as its system KMS-11. The assay can be described thus: Induction of apoptosis in human KMS11 cells at 10 uM after 24 hrs by PC5-labeled Apo2.7 antibody based flow cytometry. In kind it is functional. The essentials:
as §4

Assay [19] concerns KMS-11. The assay can be described thus: Cytotoxicity against human KMS11 cells assessed as [3H]thymidine incorporation at 20 uM after 24 hrs. Type of assay: functional, cell-based. The essentials: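 KMS-11 (multiple myeloma plasma-cell line) in RPMI 1640 with 5% FCS, seeded at 500,000 cells/well in triplicate at 37 °C, 5% CO2. After 24 h, drug or vehicle added in fresh medium. After 24 h, pulsed with 1 μCi/well [3H]thymidine. Cells trypsin/EDTA-detached, harvested onto glass filters, counted by scintillation. Output as % of untreated cells; three independent experiments.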

Assay [20] relates to GBM. The assay can be described thus: Cytotoxicity against human GBM cells assessed as morphological changes at 12 uM after 24 hrs by neutral red uptake assay. In kind it is functional, cell-based. The essentials:
as §3

Calls of active or inactive are those of the source. The calls are words filed in the database; no cut-off is given here.

As to `C[C@H](CCC(=O)N1CCN(c2ccccn2)CC1)[C@H]1CC[C@H]2[C@@H]3CC[C@@H]4C[C@H](O)CC[C@]4(C)[C@H]3CC[C@]12C`, in the assay with HCT-116 [1], the CC50 is 50 µM.
As to `C[C@H](CCC(=O)O)[C@H]1CC[C@H]2[C@@H]3[C@H](O)C[C@@H]4C[C@H](O)CC[C@]4(C)[C@H]3CC[C@]12C` [CHENODIOL], the result in the assay on KMS-11 [2], in the assay on GBM [3], with HCT-116 [4], with HCT-116 [5], with KMS-11 [6] and with GBM [7] was inactive. Moreover, the CC50 in the assay with HCT-116 [1] was over 50 µM.
`C[C@H](CCC(=O)N1CCN(C/C=C/c2ccccc2)CC1)[C@H]1CC[C@H]2[C@@H]3[C@H](O)C[C@@H]4C[C@H](O)CC[C@]4(C)[C@H]3CC[C@]12C`: the Activity in the assay on KMS-11 [8] was 5%; in the assay with KMS-11 [9], 61%; with KMS-11 [15], 86%; with KMS-11 [17], “Dose-dependent effect”; in the assay with KMS-11 [18] it was 37%. Moreover, the outcome in the assay with KMS-11 [2], in the assay with KMS-11 [10], with HCT-116 [11], in the assay on KMS-11 [12], in the assay with KMS-11 [13] and in the assay with KMS-11 [14] was Active. Further, the outcome in the assay with GBM [3], in the assay on HCT-116 [4], with KMS-11 [16], with KMS-11 [19] and in the assay with GBM [20] was Active. Moreover, the CC50 in the assay with HCT-116 [1] came out at 18.5 µM.
Consider `C(=C\c1ccccc1)/CN1CCNCC1`, for which the outcome with KMS-11 [2], in the assay on GBM [3], in the assay on HCT-116 [4], with HCT-116 [5], with KMS-11 [6] and in the assay with GBM [7] was inactive.
In the case of `C[C@H](CCC(=O)N1CCN(c2ccccn2)CC1)[C@H]1CC[C@H]2[C@@H]3[C@H](O)C[C@@H]4C[C@H](O)CC[C@]4(C)[C@H]3CC[C@]12C`, the outcome with KMS-11 [2], in the assay with GBM [3], with HCT-116 [4], in the assay on HCT-116 [5], in the assay on KMS-11 [6] and in the assay on GBM [7] was inactive. Moreover, the CC50 with HCT-116 [1] is over 50 µM.
On to `C[C@H](CCC(=O)N1CCN(c2ncccn2)CC1)[C@H]1CC[C@H]2[C@@H]3[C@H](O)C[C@@H]4C[C@H](O)CC[C@]4(C)[C@H]3CC[C@]12C`, for which the CC50 in the assay on HCT-116 [1] came to 30 µM.
On to `C[C@H](CCC(=O)O)[C@H]1CC[C@H]2[C@@H]3CC[C@@H]4C[C@H](O)CC[C@]4(C)[C@H]3CC[C@]12C` [LITHOCHOLIC ACID], for which the result with KMS-11 [2], in the assay with GBM [3], with HCT-116 [4], with HCT-116 [5], in the assay with KMS-11 [6] and in the assay on GBM [7] was inactive. Also, in the assay with HCT-116 [1], the CC50 is over 50 µM.
`c1ccc(N2CCNCC2)nc1`: the result in the assay with KMS-11 [2], in the assay on GBM [3], in the assay on HCT-116 [4], in the assay with HCT-116 [5], in the assay with KMS-11 [6] and in the assay with GBM [7] was inactive.
In the case of `c1cnc(N2CCNCC2)nc1`, the result in the assay on KMS-11 [2], in the assay with GBM [3], with HCT-116 [4], in the assay with HCT-116 [5], in the assay on KMS-11 [6] and in the assay with GBM [7] was inactive.
Take `C[C@H](CCC(=O)N1CCN(C/C=C/c2ccccc2)CC1)[C@H]1CC[C@H]2[C@@H]3CC[C@@H]4C[C@H](O)CC[C@]4(C)[C@H]3CC[C@]12C`: the result in the assay on KMS-11 [2], in the assay on GBM [3], in the assay with HCT-116 [4], in the assay with HCT-116 [5], with KMS-11 [6] and in the assay with GBM [7] was inactive. Further, the CC50 with HCT-116 [1] was over 50 µM.
Take `C[C@H](CCC(=O)N1CCN(c2ncccn2)CC1)[C@H]1CC[C@H]2[C@@H]3CC[C@@H]4C[C@H](O)CC[C@]4(C)[C@H]3CC[C@]12C`: in the assay with HCT-116 [1], the CC50 worked out at 50 µM.
